This is an account of results in PubChem BioAssay AID623969 (Broad Institute, 2012).

SMILES strings stand for the structures. “And” between values parts separate entries of the source, which are not always exact repeats. Equal entries are not always repeated.

The subject of this assay is S. cerevisiae growth in glycerol medium, OD600, 48 h. Kind of assay: S. cerevisiae growth inhibition in glycerol medium, dose response, OD600, powder samples, set 3 (AID 623969). The gist of the method:
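Assay system: S. cerevisiae yeast on glycerol. Buffer or medium: CSM medium supplemented with glycerol as carbon source. Detection: optical density at 600 nm. Times: 48 h exposure, 30 °C, no shaking. Benchmarks: amphotericin B 10 µM positive control. Doses: pinned compound dilution series. Read-out basis: Glycerol-dependent yeast growth.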

As for `CCOC(=O)N1C(=O)C2(CCCCC2)N(c2ccccc2)C1=S`, the AC50 is 20 nM.

Regarding `CCOC(=O)N1C(=O)C2(CCCCC2)N(c2ccc(C#N)cc2)C1=S`, the AC50 was 4.81 nM.

On to `C/C=C/[C@@H]1[C@H]2C[C@@H](C)CC[C@@H]2C(C)=C[C@H]1C(=O)c1c(O)c(-c2ccc(O)cc2)c[nH]c1=O`, for which the AC50 was 33.5 nM.

As to `CCOC(=O)N1C(=O)C2(CCCCC2)N(c2cccc(C)c2)C1=S`, the AC50 was 27.6 nM.

Turning to `CCOC(=O)N1C(=O)C2(CCCCC2)N(c2ccc(C)cc2)C1=S`, the AC50 is 15 nM and 13.6 nM.

Turning to `CCOC(=O)N1C(=O)C2(CCCCC2)N(c2ccc(Cl)cc2)C1=S`, the AC50 was 8.26 nM.

With `CCOC(=O)N1C(=O)C2(CCCCC2)N(c2ccc(F)cc2)C1=S`, the AC50 is 5.61 nM.

Regarding `CC1/C=C/C=C\C=C\C=C\C=C\C=C\C=C\C(O[C@H]2OC(C)C(O)C(N)C2O)CC2OC(O)(CC(O)CC(O)C(O)CCC(O)CC(O)CC(=O)OC(C)C(C)C1O)CC(O)C2C(=O)O` (stereo partly drawn), the AC50 was 234 nM.
